These results are taken from ChEMBL document CHEMBL3351346, “Design, synthesis, structure-function relationship, bioconversion, and pharmacokinetic evaluation of ertapenem prodrugs” (J Med Chem, 2014).

As a reminder, the AUC is concentration integrated over time. A word on the AUC(0-t): it is the area under the concentration-time curve up to a stated or last time point. A higher AUC(0-t) goes with more exposure.

Series [1] in a line: Stability in pH 6.5 simulated gastrointestinal fluid assessed as compound remaining at 50 uM after 3 hrs by LC-MS/MS method. Type of series: ADME. The settings on record: read-out: Stability. In short, it runs like this:
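Compounds at 50 μM were incubated in fasted-state simulated intestinal fluid (FaSSIF, pH 6.5) for over 3 h. Percent remaining was determined by LC-MS/MS.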

The nature of series [2]: Stability in pH 2.0 simulated gastric fluid assessed as compound degradation to beta-lactam ring open products at 1 uM after 60 mins by LC-MS/MS method. Type of series: ADME. To be noted: read-out: Drug degradation. In short, it runs like this:
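Incubation was in simulated gastric fluid (SGF, pH 2.0) for 60 min, with loss to the β-lactam ring-opened product measured by LC-MS/MS.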

In series [3] the test system is Rattus norvegicus. The series is described as follows: Oral bioavailability in fasted Sprague-Dawley rat assessed as ertapenem and monoetser metabolites level at 10 mg/kg dosed through intraduodenal route by LC-MS/MS method. Type of series: ADME, organism-based. The settings on record: in vivo. In short, it runs like this:
(§1)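 Total absorption followed intraduodenal dosing with LC-MS/MS of plasma over 8 h. It was calculated as the combined dose-normalized AUC of circulating parent prodrug, ertapenem and two monoesters, divided by dose-normalized AUC of ertapenem given iv. Vehicle was 30% Captisol or 0.5% methylcellulose.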

A short description of series [4]: Stability in pH 7.4 phosphate buffer assessed as compound remaining at 50 uM after 3 hrs by LC-MS/MS method. It is filed as physicochemical. The settings on record: read-out: Stability.
A short description of series [5]: Stability in human plasma assessed as compound remaining at 50 uM at 37 degC after 60 mins by LC-MS/MS method. Type of series: ADME, cell-free. To be noted: read-out: Stability. The gist of the method:
(§2)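 Prodrugs were incubated in rat or human plasma for 60 min. Disappearance of prodrug and concomitant appearance of ertapenem were followed by LC-MS/MS, and in selected cases monoesters from partial hydrolysis were also monitored. Ertapenem itself was incubated the same way as a control.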

The subject of series [6] is Rattus norvegicus. The series is described as follows: AUC (0 to 8 hrs) in fasted Sprague-Dawley rat at 10 mg/kg dosed through intraduodenal route by LC-MS/MS method. Type of series: ADME, organism-based, Plasma. To be noted: in vivo, other, 8 h, BLD = below limit of detection. Also on record: time < 8 hr, dose 10 mg/kg, route intraduodenal. The gist of the method:
(§3)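 Prodrugs were given intraduodenally to bypass stomach acid. Plasma was sampled at intervals over 8 h, and parent prodrug, the two monoester metabolites and ertapenem were quantified by LC-MS/MS. The lower limit of quantitation was 5 nM. AUC(0–8) was used, and it differed from AUC(0–∞) by ±20%. Vehicles were 30% Captisol or 0.5% methylcellulose, as solution or suspension depending on compound.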

In series [7] the test system is Rattus norvegicus. The series is described as follows: AUC (0 to 8 hrs) in fasted Sprague-Dawley rat assessed as ertapenem level at 10 mg/kg dosed through intraduodenal route by LC-MS/MS method. Type of series: ADME, organism-based, Plasma. More on the design: time < 8 hr, dose 10 mg/kg, route intraduodenal. The settings on record: in vivo, other. In short, it runs like this:
as §3

A short description of series [8]: Stability in rat plasma assessed as compound remaining at 50 uM at 37 degC after 60 mins by LC-MS/MS method. It is filed as ADME, cell-free. The settings on record: read-out: Stability. In short, it runs like this:
as §2

The subject of series [9] is Rattus norvegicus. The experiment in a line: Oral bioavailability in fasted Sprague-Dawley rat assessed as ertapenem level at 10 mg/kg dosed through intraduodenal route by LC-MS/MS method. The settings on record: in vivo. Type of series: ADME, organism-based. In short, it runs like this:
(§4)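 After intraduodenal dosing, plasma over 8 h was analysed by LC-MS/MS. Bioavailability was calculated as dose-normalized AUC of ertapenem formed from the prodrug divided by dose-normalized AUC of ertapenem dosed iv. Vehicle was 30% Captisol or 0.5% methylcellulose.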

Series [10] deals with Canis familiaris. The series is described as follows: Oral bioavailability in fasted Beagle dog assessed as ertapenem level at 10 mg/kg dosed through intraduodenal route by LC-MS/MS method. To be noted: in vivo. It is filed as ADME, organism-based, Canis lupus familiaris. In short, it runs like this:
as §4

The subject of series [11] is Canis familiaris. The series is described as follows: AUC (0 to 8 hrs) in fasted Beagle dog assessed as ertapenem level at 10 mg/kg dosed through intraduodenal route by LC-MS/MS method. It is filed as ADME, organism-based, Canis lupus familiaris, Plasma. Also on record: time < 8 hr, dose 10 mg/kg, route intraduodenal. To be noted: in vivo, other. In short, it runs like this:
as §3

The test system of series [12] is Canis familiaris. The series is described as follows: AUC (0 to 8 hrs) in fasted Beagle dog assessed as 8-OH, C-3 ester level at 10 mg/kg dosed through intraduodenal route by LC-MS/MS method. Type of series: ADME, organism-based, Canis lupus familiaris, Plasma. More on the design: time < 8 hr, dose 10 mg/kg, route intraduodenal. To be noted: in vivo, other. The gist of the method:
as §3

Series [13] deals with Canis familiaris. The series is described as follows: Oral bioavailability in fasted Beagle dog assessed as assessed as ertapenem and monoetser metabolites level at 10 mg/kg dosed through intraduodenal route by LC-MS/MS method. To be noted: in vivo. It is filed as ADME, organism-based, Canis lupus familiaris. The gist of the method:
as §1

The nature of series [14]: (§5) AUC (0 to 8 hrs) in fasted Beagle dog at 10 mg/kg dosed through intraduodenal route by LC-MS/MS method. It is filed as ADME, organism-based, Canis lupus familiaris, Plasma. More on the design: time < 8 hr, dose 10 mg/kg, route intraduodenal. The settings on record: Beagle, plasma. The gist of the method:
as §3

Series [15] relates to Canis familiaris. The experiment in a line: AUC (0 to 8 hrs) in fasted Beagle dog assessed as 8-OH, benzoate ester level at 10 mg/kg dosed through intraduodenal route by LC-MS/MS method. It is filed as ADME, organism-based, Canis lupus familiaris, Plasma. More on the design: time < 8 hr, dose 10 mg/kg, route intraduodenal. To be noted: in vivo, other. The gist of the method:
as §3

For series [16], the system named is Rattus norvegicus. The experiment in a line: AUC (0 to 8 hrs) in fasted Sprague-Dawley rat assessed as 8-OH, C-3 ester level at 10 mg/kg dosed through intraduodenal route by LC-MS/MS method. It is filed as ADME, organism-based, Plasma. More on the design: time < 8 hr, dose 10 mg/kg, route intraduodenal. To be noted: in vivo, other, BLD = below limit of detection. In short, it runs like this:
as §3

For series [17], the system named is Rattus norvegicus. The experiment in a line: Oral bioavailability in fasted Sprague-Dawley rat assessed as ertapenem level at 4.41 mg/kg dosed through intraduodenal route by LC-MS/MS method. It is filed as ADME, organism-based. To be noted: in vivo. The gist of the method:
as §4

Series [18] in a line: AUC (0 to 8 hrs) in fasted Sprague-Dawley rat at 4.41 mg/kg dosed through intraduodenal route by LC-MS/MS method. Also on record: time < 8 hr, dose 4.41 mg/kg, route intraduodenal. To be noted: plasma. Type of series: ADME, organism-based. The gist of the method:
as §3

Series [19] relates to Rattus norvegicus. The experiment in a line: AUC (0 to 8 hrs) in fasted Sprague-Dawley rat assessed as 8-OH, benzoate ester level at 4.41 mg/kg dosed through intraduodenal route by LC-MS/MS method. It is filed as ADME, organism-based, Plasma. More on the design: time < 8 hr, dose 4.41 mg/kg, route intraduodenal. The settings on record: in vivo, other. In short, it runs like this: as §3

In series [20] the test system is Rattus norvegicus. The series is described as follows: Oral bioavailability in fasted Sprague-Dawley rat assessed as ertapenem and monoetser metabolites level at 4.41 mg/kg dosed through intraduodenal route by LC-MS/MS method. To be noted: in vivo. Type of series: ADME, organism-based. The gist of the method:
as §1

For series [21], the system named is Rattus norvegicus. The experiment in a line: AUC (0 to 8 hrs) in fasted Sprague-Dawley rat assessed as 8-OH, C-3 ester level at 4.41 mg/kg dosed through intraduodenal route by LC-MS/MS method. It is filed as ADME, organism-based, Plasma. Also on record: time < 8 hr, dose 4.41 mg/kg, route intraduodenal. The settings on record: in vivo, other. In short, it runs like this:
as §3

Series [22] relates to Canis familiaris. The description is as §5. Type of series: ADME, organism-based, Canis lupus familiaris, Plasma. Also on record: time < 8 hr, dose 10 mg/kg, route intraduodenal. The settings on record: in vivo, other, 8 h. The gist of the method:
as §3

Series [23] relates to Rattus norvegicus. The series is described as follows: AUC (0 to 8 hrs) in fasted Sprague-Dawley rat assessed as ertapenem level at 4.41 mg/kg dosed through intraduodenal route by LC-MS/MS method. Type of series: ADME, organism-based, Plasma. More on the design: time < 8 hr, dose 4.41 mg/kg, route intraduodenal. To be noted: in vivo, other. The gist of the method: as §3

Regarding `CC(C)c1oc(=O)oc1COC(=O)C1=C(S[C@@H]2CN[C@H](C(=O)Nc3cccc(C(=O)OCc4oc(=O)oc4C(C)C)c3)C2)[C@H](C)[C@@H]2[C@@H]([C@@H](C)O)C(=O)N12`, the remaining at 3 h, 50 µM in series [1] and in series [4] was over 95% throughout. Also, the degraded at 1 h, 1 µM in series [2] is over 25%. Besides, the F with Rattus norvegicus [3] and in the series on Rattus norvegicus [9] was 0.9% in each case. The remaining at 1 h, 50 µM in series [5] was found to be 8%; in series [8], 6%. Further, the AUC entry in the series on Rattus norvegicus [6] was “BLD”; with Rattus norvegicus [7], 0.4 µM·h.

As to `C[C@@H](O)[C@H]1C(=O)N2C(C(=O)OCC(F)(F)F)=C(S[C@@H]3CN[C@H](C(=O)Nc4cccc(C(=O)OCC(F)(F)F)c4)C3)[C@H](C)[C@H]12`, the F with Canis familiaris [10] amounted to 10.2%; in the series on Canis familiaris [13], 12%; in the series on Rattus norvegicus [3], 3%; in the series on Rattus norvegicus [9], 3%. Also, the AUC was 6.7 µM·h in the series with Canis familiaris [11]; 0.8 µM·h with Canis familiaris [12]; “BLD” with Rattus norvegicus [6]; 0.2 µM·h in the series on Canis familiaris [15]; 1.7 µM·h with Rattus norvegicus [7]. Further, the remaining at 3 h, 50 µM in [1] and in series [4] was over 95% each time. Further, in [2], the degraded at 1 h, 1 µM was over 25%. Besides, the values for the remaining at 1 h, 50 µM in series [5] and in series [8] were 6% and 3%, respectively. The compound further showed an AUC(0-t) at 8 h in [14] of 0.2 µM·h.

Turning to `COC(=O)C1=C(S[C@@H]2CN[C@H](C(=O)Nc3cccc(C(=O)OC)c3)C2)[C@H](C)[C@@H]2[C@@H]([C@@H](C)O)C(=O)N12`, the values for the F in the series on Canis familiaris [10] and in the series with Canis familiaris [13] were 14.3% and 24.2%, respectively. For the same compound, the AUC with Canis familiaris [11] was determined as 12 µM·h; with Canis familiaris [12], 3.9 µM·h; in the series with Canis familiaris [15] it was 3.6 µM·h. In addition, the remaining at 3 h, 50 µM in [1] and in series [4] was over 95% each time. Besides, the degraded at 1 h, 1 µM in [2] is over 25%. In addition, the remaining at 1 h, 50 µM in [5] and in [8] was 0% throughout. Besides, the AUC(0-t) at 8 h in [14] is 0.8 µM·h.

Consider `CC(C)C(=O)OCOC(=O)C1=C(S[C@@H]2CN[C@H](C(=O)Nc3cccc(C(=O)[O-])c3)C2)[C@H](C)[C@@H]2[C@@H]([C@@H](C)O)C(=O)N12.[Na+]`, for which the AUC entry in the series with Rattus norvegicus [16] was “BLD”; with Rattus norvegicus [6] it was “BLD”; in the series with Rattus norvegicus [7], 0.7 µM·h. Further, the remaining at 3 h, 50 µM in series [1] and in [4] was over 95% in each case. Also, the degraded at 1 h, 1 µM in series [2] is over 25%. The F in the series with Rattus norvegicus [3] and in the series on Rattus norvegicus [9] was 1.2% throughout. In addition, the remaining at 1 h, 50 µM was 15% in series [5] and 0% in [8].

For the compound `CCOC(=O)C1=C(S[C@@H]2CN[C@H](C(=O)Nc3cccc(C(=O)OCC)c3)C2)[C@H](C)[C@@H]2[C@@H]([C@@H](C)O)C(=O)N12`, the F is 18.1% in the series with Canis familiaris [10], 5% in the series with Rattus norvegicus [17], 31.3% in the series on Canis familiaris [13] and 6.6% in the series with Rattus norvegicus [20]. The AUC came to 2.2 µM·h in the series on Canis familiaris [12]; 0.4 µM·h in the series on Rattus norvegicus [19]; 0.1 µM·h with Rattus norvegicus [21]; 5 µM·h in the series on Canis familiaris [22]; 3.3 µM·h in the series with Canis familiaris [15]; 1.5 µM·h in the series with Rattus norvegicus [23]. Also, the remaining at 3 h, 50 µM in series [1] and in [4] was over 95% each time. Also, the degraded at 1 h, 1 µM in series [2] was over 25%. This compound also came in with an AUC(0-t) at 8 h in series [18] of 0.06 µM·h.
